Bioassay records deposited in PubChem BioAssay by The Scripps Research Institute Molecular Screening Center.
Only some compounds are listed: those with a hit (about 2.4% of all), similar ones and a draw of the others.
HTR5A inv ag: HTR5A inverse agonists in luminescence cell assay, primary screen, counter-screen for OPRM1-OPRD1 heterodimer inverse agonist project, full-deck HTS | 5-hydroxytryptamine receptor 5A (Homo sapiens), P47898 | HTR5A cell line, inverse agonism | inhibition, % at 9.3 µM | actives 0.083% (n = 340,000) | AID 504634, 2011; in the data active means inhibition mostly above about 23%, no sharp cut-off; inactive means mostly below about 18%
Target sequence (P47898 whole entry, looked up): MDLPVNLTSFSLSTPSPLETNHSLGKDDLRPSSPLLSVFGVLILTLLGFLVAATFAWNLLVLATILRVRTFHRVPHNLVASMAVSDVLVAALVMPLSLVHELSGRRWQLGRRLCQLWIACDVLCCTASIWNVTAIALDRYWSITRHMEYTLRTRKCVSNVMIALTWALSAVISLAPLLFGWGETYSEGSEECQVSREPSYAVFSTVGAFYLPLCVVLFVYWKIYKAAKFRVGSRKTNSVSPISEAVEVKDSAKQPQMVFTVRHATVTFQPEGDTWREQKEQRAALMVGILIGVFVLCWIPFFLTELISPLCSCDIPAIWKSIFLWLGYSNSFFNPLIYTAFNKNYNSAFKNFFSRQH
HTR5A ag: HTR5A agonists in luminescence cell assay, primary screen, counter-screen for OPRM1-OPRD1 heterodimer agonist project, full-deck HTS. activation, % at 9.3 µM. 5-hydroxytryptamine receptor 5A (Homo sapiens), P47898. actives 0.61% (n = 340,000). cell-based; in the data active means activation mostly above about 9.5%, no sharp cut-off; inactive means mostly below about 7.6%
OPRM1-OPRD1 ag: agonists of OPRM1-OPRD1 heterodimerization, primary screen, cell-based, luminescence. activation, % at 9.3 µM. AID 504326, 2011. cells. actives 0.3% (n = 340,000); in the data active means activation above about 18%
MOR-DOR inv ag: inverse agonists of MOR-DOR heterodimerization, primary screen, cell-based, luminescence. Mu-type opioid receptor (Homo sapiens) + Delta-type opioid receptor (Homo sapiens), …. cell-based MOR-DOR heterodimer luminescence, inverse agonism. inhibition, % at 9.3 µM. actives 0.21% (n = 340,000); in the data active means inhibition above about 22%, passing the limit was not always enough
MC4R ag barr: MC4R agonists recruiting beta-arrestin, primary screen, cell-based, luminescence, agonist arm of biased-ligand search. Melanocortin receptor 4 (Homo sapiens), P32245. U2OS MC4R beta-arrestin complementation; percent of melanotan II response, DMSO zero. activation, % at 8.9 µM. actives 0.98% (n = 360,000). AID 540308, 2011;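 active means activation above a per-plate cutoff, the mean activation of sample wells on that plate plus 3 SD, cut at about 8% in these data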
Target sequence (P32245 whole entry, looked up): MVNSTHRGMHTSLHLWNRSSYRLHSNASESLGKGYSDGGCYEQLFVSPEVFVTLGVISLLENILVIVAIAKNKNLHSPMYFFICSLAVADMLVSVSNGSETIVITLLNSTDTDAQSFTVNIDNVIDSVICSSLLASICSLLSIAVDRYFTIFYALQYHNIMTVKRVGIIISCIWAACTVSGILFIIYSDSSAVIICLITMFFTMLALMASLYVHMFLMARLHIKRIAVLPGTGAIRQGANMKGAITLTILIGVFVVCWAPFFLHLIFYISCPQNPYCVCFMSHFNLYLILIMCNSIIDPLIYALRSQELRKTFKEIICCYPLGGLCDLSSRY
MC4R antagonist: MC4R antagonists of cAMP signaling, primary screen, cell-based, TR-FRET, antagonist arm of biased-ligand search | actives 0.48% (n = 360,000) | inhibition, % at 6.5 µM | AID 540295, 2011 | MC4R-expressing cells, MTII-stimulated cAMP, LANCE TR-FRET | Melanocortin receptor 4 (Homo sapiens), P32245;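 active means inhibition above its plate's cutoff, the mean of tested wells on that plate plus 3 SD, cut at about 29% in these data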
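Material: U2OS-MC4R stable cell line | Reagent: Melanotan II challenge after compound preincubation | Doses: One concentration, 6.5 µM nominal | Incubation: 30-min compound preincubation, 1-h Melanotan II challenge, 1-h detection, room temperature | Signal: TR-FRET cAMP assay | Replicates: One well per compound, no replicates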
MC4R barr ag: MC4R beta-arrestin agonists, retest, confirmation, cell-based, luminescence, U2OS | actives 31% (n = 2,400) | activation, % at 8.9 µM | AID 602192, 2012 | U2OS MC4R beta-arrestin recruitment; scaled DMSO 0%, Melanotan II 100% | shares compounds with MC4R ag barr;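 active means mean activation across replicates above the hit cutoff set in the earlier primary screen, cut at about 8% in these data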
MOR DOR agonist: agonists of MOR-DOR heterodimerization, counter-screen for MC4R biased agonist project, cell-based, luminescence | activation, % at 9.2 µM | U2OS PathHunter beta-arrestin, beta-gal luminescence; percent of deltorphin B response, DMSO zero | shares compounds with MC4R ag barr | actives 5.8% (n = 2,400) | AID 602194, 2012;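 active means mean activation across replicates exceeds the hit threshold derived in the earlier primary screen, cut at about 18% in these data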
Large screens that a line does not name were inactive (follow-up assays come after a bar, where shown).

CC(C)NC(=O)CCCc1c[nH]c2ccccc12	none
CCOC(=O)c1ccc(S(=O)(=O)NC2CCC(C)CC2)cc1 (stereo unspecified)	MC4R ag barr 11 | MC4R barr ag inactive | MOR DOR agonist inactive
O=S(=O)(Nc1ccc(-c2ccc3nncn3n2)cc1)c1ccccc1Cl	none
Cc1ccc(C)c(OCc2ccc(C(=O)Nc3ccc([N+](=O)[O-])cn3)o2)c1	MC4R ag barr 16 | MC4R barr ag inactive | MOR DOR agonist inactive
Cc1cc(Cl)ccc1OCC(=O)Nc1cccc(S(=O)(=O)N2CCCC2)c1	none
Cc1csc2nc(O)c(C(=O)NCCC3=CCCCC3)c(=O)n12	MC4R ag barr 14 | MC4R barr ag inactive | MOR DOR agonist inactive
O=C(COC(=O)c1ccc(S(=O)(=O)N2CCCCC2)cc1)Nc1ccccc1Cl	MC4R ag barr 23 | MC4R barr ag inactive | MOR DOR agonist inactive
Cc1cc(C(O)c2ncc(-c3ccc(Oc4ccccc4)cc3)[nH]2)ccc1F (stereo unspecified)	MC4R ag barr 12 (no result: HTR5A inv ag, HTR5A ag, OPRM1-OPRD1 ag, MOR-DOR inv ag) | MC4R barr ag inactive | MOR DOR agonist inactive
O=C1CN(C(=O)NCC(=O)N[C@@H](C(=O)O)c2ccccc2)c2ccccc2N1	none
COc1ccc(OCC(O)CNC(C)c2ccccc2)cc1 (stereo unspecified)	none
CCNC(=S)NNc1ccccc1	none (no result: HTR5A inv ag, HTR5A ag, OPRM1-OPRD1 ag, MOR-DOR inv ag)
CCO[C@H]1OC(C(=O)O)=C[C@@H](c2ccc3c(c2)OCO3)[C@@H]1CCCO	none
CCC(C)c1ccc2oc(-c3ccc(NC(=O)Cn4cnc5c(=O)n(C)c(=O)n(C)c54)cc3)nc2c1 (stereo unspecified)	MC4R ag barr 14 (no result: HTR5A inv ag, HTR5A ag, OPRM1-OPRD1 ag, MOR-DOR inv ag) | MC4R barr ag 8.6
CCCN(CC(=O)Nc1ccccc1C)C(=O)Cc1coc2cc(C)ccc12	none
CC(=O)Nc1cc(-c2cccc(C(=O)NCCN(C)C)c2)cn2c(-c3cccc(C(F)(F)F)c3)cnc12	MC4R ag barr 42 (no result: HTR5A inv ag, HTR5A ag, OPRM1-OPRD1 ag, MOR-DOR inv ag) | MC4R barr ag 23 | MOR DOR agonist inactive
OC(CNCCc1ccc(C(F)(F)F)cc1)COC(c1ccccc1)c1ccccc1 (stereo unspecified)	MC4R ag barr 36 | MC4R barr ag 22 | MOR DOR agonist inactive
Cc1ccc2nc(Nc3ccc4[nH]c(=O)[nH]c4c3)c(-n3nc(C)cc3C)nc2c1	MC4R ag barr 34 | MC4R barr ag 29 | MOR DOR agonist inactive
CCCCCOC(=O)Nc1ccc(S(=O)(=O)Nc2cccc([N+](=O)[O-])c2)cc1	MC4R ag barr 14 | MC4R barr ag 9.7 | MOR DOR agonist inactive
N#Cc1nc(-c2ccc(OCc3ccccc3)cc2)oc1NCc1cccnc1	none
COc1ccc(CCNC(=O)CCCc2ccccc2)cc1	none
COc1ccc(CNC(=S)Nc2ccc(S(N)(=O)=O)cc2)cc1	none
O=C1c2ccccc2C(=O)c2c(Nc3ccc(CCO)cc3)ccc(O)c21	MC4R ag barr 19 | MC4R barr ag inactive | MOR DOR agonist inactive
Cc1cc(-c2ccccc2)nc(Nc2nc3c(C)cccc3c(=O)[nH]2)n1	MC4R ag barr 19 | MC4R barr ag inactive | MOR DOR agonist inactive
CN(C(=O)CSc1nnc(-c2ccco2)n1C)C1CCCCC1	none
CCOC(=O)c1c(C)n(C)c2cc(-c3ccc(F)cc3)c(O)cc12	none
O=C1NC(=O)/C(=C\c2ccc(OCc3ccccc3)cc2)S1	none
Cc1cc(C(=O)COC(=O)c2ccc(O)cc2O)c(C)n1-c1ccccc1	none
Nc1ccccc1-c1nnc(-c2ccc(-c3ccccc3)cc2)o1	MC4R ag barr 12 | MC4R barr ag inactive | MOR DOR agonist inactive
O=C1COc2ccc(S(=O)(=O)N3CCN(c4cccc(Cl)c4)CC3)cc2N1	MC4R ag barr 9.6 | MC4R barr ag inactive | MOR DOR agonist inactive
O=C(COc1ccccc1)Nc1nc2cc3c(cc2s1)OCCO3	MC4R ag barr 14 | MC4R barr ag inactive | MOR DOR agonist inactive
Cc1ccnc(SCC(=O)Nc2oc(-c3ccccc3)c(-c3ccccc3)c2C#N)n1	MC4R ag barr 17 | MC4R barr ag inactive | MOR DOR agonist inactive
O=C(CCC1CCCN(C(=O)CCCc2ccccc2)C1)N1CCN(c2ccccn2)CC1 (stereo unspecified)	none
O=C1CC(NS(=O)(=O)c2ccc(F)cc2)CN1c1ccc2c(c1)OCCO2 (stereo unspecified)	none
CCCC(=O)N1CCCC1(C)C(=O)NCc1ccc(F)cc1Cl (stereo unspecified)	none (no result: HTR5A inv ag, HTR5A ag, OPRM1-OPRD1 ag, MOR-DOR inv ag)
CC(=O)Nc1cc(-c2ccccc2N(C)C)cn2c(-c3cccc(C(F)(F)F)c3)cnc12	MC4R ag barr 15 (no result: HTR5A inv ag, HTR5A ag, OPRM1-OPRD1 ag, MOR-DOR inv ag) | MC4R barr ag 11 | MOR DOR agonist inactive
O=C(CCC(=O)N1CCOCC1)Nc1ccc(Cl)c(Cl)c1	none
Nc1ccc(/C=C/C(=O)c2ccco2)cc1	none
CCc1nc2c(OCc3ccc(C(=O)N(C)C)cc3)cccn2c1N(C)C(=O)c1ccc(C)cc1	none (no result: HTR5A inv ag, HTR5A ag, OPRM1-OPRD1 ag, MOR-DOR inv ag)
O=C(NCCCc1ccccc1)c1cccc(Br)c1	none
Cc1ccnc(NC(=O)c2ccccc2[N+](=O)[O-])c1	none
CC(=O)c1ccc(OCc2cc(C(=O)NCCc3ccc(Cl)cc3)no2)cc1	MC4R ag barr 14.5 | MC4R barr ag inactive | MOR DOR agonist inactive
CCn1c(=O)cc(SCC(=O)N2CCN(c3ccccn3)CC2)c2ccccc21	none
COc1ccc(/C(N)=N/OC(=O)CN(C)S(=O)(=O)c2ccc(C)cc2)cc1	none
Cc1[nH]nc(-c2ccc(O)cc2O)c1-c1ccc(Cl)cc1	none
CCc1c(C)sc(NC(=O)Cn2nc(C(F)(F)F)c3c2CCCC3)c1C#N	MC4R ag barr 10 | MC4R barr ag inactive | MOR DOR agonist inactive
CS(=O)(=O)Nc1ccc(C(=O)NCCC2=CCCCC2)cc1	none
Cc1cncc(NCc2cccc(Cl)c2)n1	none (no result: HTR5A inv ag, HTR5A ag, OPRM1-OPRD1 ag, MOR-DOR inv ag)
O=C(CN1CCCCCCC1)Nc1cc(Cl)cc(Cl)c1	MC4R ag barr 14.2 | MC4R barr ag inactive | MOR DOR agonist inactive
COc1ccc(-c2cc(-c3ccccc3)nc(Cl)n2)cc1OC	MC4R ag barr 13 | MC4R barr ag inactive | MOR DOR agonist inactive
